Measured values as given in publication PMC6520168 (ACS chemical neuroscience, 2019).
Entries after “also recorded” stand apart in the source; their conditions may differ. Like-named read-outs stand apart in the source and are kept apart here.

How the values were obtained:
MOR [1] = target: T1, MOR (Mus musculus, UniProt P42866); details: 24 h pretreatment; values previously published; cited from earlier work
MOR [2] = target: T1, MOR; format: cell-based; details: 24 h pretreatment
MOR in mouse thalamus = MOR in mouse thalamus (Mus musculus, UniProt P42866); experiment: [35S]-GTPγS functional assay in mouse thalamus membranes; format: biochemical
Chain of MOR in mouse thalamus (P42866 whole entry): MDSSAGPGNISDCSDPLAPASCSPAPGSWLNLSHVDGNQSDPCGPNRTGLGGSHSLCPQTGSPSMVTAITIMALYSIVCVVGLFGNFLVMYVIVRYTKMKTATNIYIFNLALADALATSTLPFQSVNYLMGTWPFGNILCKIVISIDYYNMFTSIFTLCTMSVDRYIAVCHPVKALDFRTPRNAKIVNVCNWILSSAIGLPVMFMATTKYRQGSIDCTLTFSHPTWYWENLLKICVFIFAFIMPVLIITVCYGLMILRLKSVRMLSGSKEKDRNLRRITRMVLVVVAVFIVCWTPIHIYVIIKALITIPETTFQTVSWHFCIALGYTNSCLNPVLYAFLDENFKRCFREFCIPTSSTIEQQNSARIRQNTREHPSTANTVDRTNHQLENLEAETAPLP

hMOR = hMOR (Homo sapiens, UniProt P35372); experiment: Ca2+ flux assay in Gαqi5 transfected hMOR-CHO cells; format: cell-based; details: agonism study
Chain of hMOR (P35372 whole entry): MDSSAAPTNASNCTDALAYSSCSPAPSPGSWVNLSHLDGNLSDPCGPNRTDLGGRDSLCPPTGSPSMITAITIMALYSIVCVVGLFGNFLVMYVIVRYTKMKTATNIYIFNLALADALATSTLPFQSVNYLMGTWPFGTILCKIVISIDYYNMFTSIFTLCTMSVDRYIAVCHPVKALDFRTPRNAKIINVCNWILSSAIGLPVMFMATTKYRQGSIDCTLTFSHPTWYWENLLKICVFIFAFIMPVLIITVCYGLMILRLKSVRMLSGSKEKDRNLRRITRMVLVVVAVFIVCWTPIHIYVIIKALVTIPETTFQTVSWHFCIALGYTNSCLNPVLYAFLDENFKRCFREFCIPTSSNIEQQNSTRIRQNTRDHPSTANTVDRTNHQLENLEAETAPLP

δ opioid receptor (DOR) = δ opioid receptor (DOR) (Mus musculus, UniProt P32300); experiment: [35S]-GTPγS functional assay in mDOR-CHO cells; format: biochemical
Chain of δ opioid receptor (DOR) (P32300 whole entry): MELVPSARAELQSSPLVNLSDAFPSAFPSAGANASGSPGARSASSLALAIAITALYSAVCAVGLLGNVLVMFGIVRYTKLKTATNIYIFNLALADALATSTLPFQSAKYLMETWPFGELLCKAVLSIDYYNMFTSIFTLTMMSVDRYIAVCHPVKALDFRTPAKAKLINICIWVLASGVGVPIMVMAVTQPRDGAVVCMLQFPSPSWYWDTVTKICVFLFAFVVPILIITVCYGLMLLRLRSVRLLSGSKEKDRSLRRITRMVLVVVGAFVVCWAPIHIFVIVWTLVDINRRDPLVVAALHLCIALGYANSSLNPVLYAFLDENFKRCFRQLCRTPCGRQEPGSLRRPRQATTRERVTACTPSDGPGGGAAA

DOR = details: read-out: DOR Ki; cited from earlier work
human NOP receptor = human NOP receptor (Homo sapiens, UniProt P41146); experiment: [3H]nociceptin NOP receptor binding assay; details: 3 μM test ligand
Chain of human NOP receptor (P41146 whole entry): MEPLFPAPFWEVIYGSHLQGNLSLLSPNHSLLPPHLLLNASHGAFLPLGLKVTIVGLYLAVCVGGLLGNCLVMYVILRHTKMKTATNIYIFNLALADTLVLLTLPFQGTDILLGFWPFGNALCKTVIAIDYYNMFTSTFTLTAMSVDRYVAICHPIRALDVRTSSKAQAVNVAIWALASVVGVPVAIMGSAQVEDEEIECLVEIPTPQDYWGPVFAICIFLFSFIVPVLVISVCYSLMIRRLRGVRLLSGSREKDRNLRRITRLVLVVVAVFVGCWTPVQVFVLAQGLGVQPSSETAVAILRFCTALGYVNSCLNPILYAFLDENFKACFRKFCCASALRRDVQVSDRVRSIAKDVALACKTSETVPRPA
Procedure, shortened: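 Membranes came from CHO cells stably expressing human NOP receptor (~5 pmol/mg protein), lysed hypotonically in Tris/EDTA/PMSF (pH 7.4). Binding used 20 μg protein with 0.2 nM [3H]nociceptin in 50 mM Tris-HCl, 0.1% BSA, pH 7.4, with or without 3 μM test compound. Percent inhibition = 100% − (binding with compound − nonspecific)/(total − nonspecific) × 100%.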

κ opioid receptor (KOR) = κ opioid receptor (KOR) (Mus musculus, UniProt P33534); experiment: [35S]-GTPγS functional assay in mKOR-CHO cells; format: biochemical
Chain of κ opioid receptor (KOR) (P33534 whole entry): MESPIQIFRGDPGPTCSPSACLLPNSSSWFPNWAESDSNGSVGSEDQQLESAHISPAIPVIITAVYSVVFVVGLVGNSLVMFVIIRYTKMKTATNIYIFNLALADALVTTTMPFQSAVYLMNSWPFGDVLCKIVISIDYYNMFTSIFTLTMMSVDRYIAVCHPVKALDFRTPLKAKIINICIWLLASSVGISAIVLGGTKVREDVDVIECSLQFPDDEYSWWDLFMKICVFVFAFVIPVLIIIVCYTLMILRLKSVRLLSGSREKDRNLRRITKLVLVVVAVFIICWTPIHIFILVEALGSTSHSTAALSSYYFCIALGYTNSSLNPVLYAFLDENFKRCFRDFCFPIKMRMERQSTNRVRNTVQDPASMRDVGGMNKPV

morphine-pelleted mice = experiment: Withdrawal assay in chronic morphine-pelleted mice; format: in vivo, mouse
μ opioid receptor (MOR) = μ opioid receptor (MOR) (Mus musculus, UniProt P42866); experiment: [35S]-GTPγS functional assay in mMOR-CHO cell membranes; format: biochemical
Chain of μ opioid receptor (MOR) (P42866 whole entry): as the sequence (P42866 whole entry) above

mice = details: cited from earlier work
MOR [3] = target: T1, MOR; format: cell-based
MOR in rat thalamus = details: cited from earlier work
[4] = 1 mg/kg s.c., morphine-pelleted mice
[5] = 50 mg/kg s.c., morphine-pelleted mice

T1 sequence (P42866 whole entry): as above

C[C@@H](NC(=O)[C@@H](N)Cc1ccc(O)cc1)C(=O)NCC(=O)N(C)[C@@H](Cc1ccccc1)C(=O)NCCO [DAMGO, [D-Ala^2, N-MePhe^4, Gly-ol]-enkephalin, reference compound]
Bmax (pmol/mg) of [3H]naloxone saturation binding after pretreatment (MOR [1]): 1.49 ± 0.12 pmol/mg | Reduction in receptor density (Bmax) (MOR [2]; versus vehicle): ~50%

O=C(N[C@H]1CC[C@@]2(O)[C@H]3Cc4ccc(O)c5c4[C@@]2(CCN3CC2CC2)[C@H]1O5)c1cccc2cc[nH]c12 [NAN, 17-cyclopropylmethyl-3,14β-dihydroxy-4,5α-epoxy-6α-(indole-7-carboxamido)morphinan]
MOR stimulation compared to other ligands (MOR in mouse thalamus): low MOR stimulation that was significantly less than DAMGO and similar to NAQ and nalbuphine | Agonism in Ca2+ flux assay (hMOR): no apparent agonism | Bmax (pmol/mg) of [3H]naloxone saturation binding after pretreatment (MOR [2]; 1 μM): 3.92 ± 0.20 pmol/mg | EC50 (δ opioid receptor (DOR); DOR EC50 (nM), mDOR-CHO): 22.8 ± 3.95 nM | Emax (δ opioid receptor (DOR); read-out: DOR Emax (% max of SNC80), mDOR-CHO, relative to 5 μM SNC80): ~27% | Ki (DOR): 13.7 ± 1.39 nM | Inhibition of [3H]-nociceptin binding to the NOP receptor (human NOP receptor): did not inhibit binding; also recorded: did not show NOP binding | EC50 (κ opioid receptor (KOR); KOR EC50 (nM), mKOR-CHO): 17.8 ± 3.24 nM | Emax (κ opioid receptor (KOR); read-out: KOR Emax (% max of U50,488H), mKOR-CHO, relative to 5 μM U50,488H): ~74% | Escape jumps versus 1 mg/kg NTX (morphine-pelleted mice; [4]): significantly less | Wet-dog shakes versus 1 mg/kg NTX (morphine-pelleted mice; [4]): significantly less | Escape jumps versus 1 mg/kg NTX (morphine-pelleted mice; 10 mg/kg s.c., morphine-pelleted mice): not significantly different | Escape jumps versus 1 mg/kg NTX (morphine-pelleted mice; [5]): not significantly different | Paw tremors versus 1 mg/kg NTX (morphine-pelleted mice; [5]): significantly less | Wet-dog shakes versus 1 mg/kg NTX (morphine-pelleted mice; [5]): significantly less | Withdrawal signs in placebo-pelleted mice (morphine-pelleted mice; 50 mg/kg s.c., placebo-pelleted mice, 20 min observation): did not induce any significant withdrawal signs | Effect on the DAMGO Emax value (μ opioid receptor (MOR); 5 nM coincubation, mMOR-CHO cells and thalamus): did not have any effect on the DAMGO Emax value | MOR stimulation compared to other ligands (μ opioid receptor (MOR); mMOR-CHO cells): low MOR stimulation that was significantly less than DAMGO and similar to NAQ and nalbuphine | Emax (μ opioid receptor (MOR); read-out: Emax (% DAMGO)): 25.5 ± 1.58% | Antinociception in the tail-flick assay (mice): did not produce antinociception | Antagonism of the antinociceptive activity of morphine (mice; mice, warm water tail immersion assay): almost completely antagonized

O=C(N[C@H]1CC[C@@]2(O)[C@H]3Cc4ccc(O)c5c4[C@@]2(CCN3CC2CC2)[C@H]1O5)c1cc2ccccc2cn1 [NAQ, 17-cyclopropyl-methyl-3,14β-dihydroxy-4,5α-epoxy-6α-(isoquinoline-3-carboxamido)morphinan]
Change of DAMGO EC50 value after ligand pretreatment (desensitization) (MOR [3]): did not produce a significant change | Bmax (pmol/mg) of [3H]naloxone saturation binding after pretreatment (MOR [1]): 3.75 ± 0.34 pmol/mg | Apparent increase in [3H]naloxone KD value after treatment (MOR [2]; versus vehicle): 3.5–4 fold

O=C1CC[C@@]2(O)[C@H]3Cc4ccc(O)c5c4[C@@]2(CCN3CC2CC2)[C@H]1O5 [NTX, naltrexone]
Functional character in the rat thalamus (MOR in rat thalamus): pure antagonists

Oc1ccc2c3c1O[C@H]1[C@@H](O)CC[C@@]4(O)[C@@H](C2)N(CC2CCC2)CC[C@]314 [nalbuphine]
Functional character in the rat thalamus (MOR in rat thalamus): pure antagonists
